Shown are actives, neighbours in structure and some others; about 2.1% of the full set was active somewhere.
MC4R antagonist: MC4R antagonists of cAMP signaling, primary screen, cell-based, TR-FRET, antagonist arm of biased-ligand search | Melanocortin receptor 4 (Homo sapiens), P32245 | inhibition, % at 6.5 µM | hit rate 0.48% among 360,000 | MC4R-expressing cells, MTII-stimulated cAMP, LANCE TR-FRET;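 active = inhibition above its plate's cutoff, the mean of tested wells on that plate plus 3 SD, cut at about 29% in these data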;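 note: 0% = Melanotan II alone and 100% = Melanotan II plus saturating MCL0020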
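system = U2OS cells with stable human MC4R expression | also added = Melanotan II challenge after compound preincubation | dosing = one concentration, 6.5 µM nominal | incubation = compound 30 min, challenge 1 h, detection 1 h | measured by = TR-FRET with Eu-cAMP and labeled anti-cAMP, 671 nm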
TLR9-MyD88 block: inhibitors of TLR9-MyD88 association in cells, primary screen, cell-based, CHO, BLA complementation, fluorescence; Toll-like receptor 9 (Homo sapiens) + Myeloid differentiation primary response protein …; CCF4 FRET ratio; inhibition, % at 4.98 µM; hit rate 0.21% among 340,000; AID 504734, 2011;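 active = inhibition above the mean over all tested compounds plus 3 SD, cut at about 21% in these data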;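 note: 0% = DMSO only wells and 100% = clavulanate BLA inhibitor control wells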
NOD2 RIPK2 PPI: NOD2-RIPK2 binding disruptors in cells, primary screen, fluorescence, CHO cells, BLA complementation. CCF4 ratio. Receptor-interacting serine/threonine-protein kinase 2 (Homo sapiens), O43353. inhibition, % at 4.98 µM. hit rate 0.38% among 360,000. AID 624267, 2012; in the data active = inhibition above about 21%;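 note: 0% = vehicle only and 100% = reference blocker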
TLR4 MyD88 comp: inhibitors of TLR4-MyD88 association in cells, primary screen, cell-based, HeLa CL3-4, BLA complementation, FRET ratio; inhibition, % at 8.4 µM; HeLa CL3-4 TLR4/MyD88 BLA complementation; hit rate 0.18% among 200,000; in the data active = inhibition above about 25%;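 note: 0% = vehicle and 100% = reference inhibitor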
MC4R ag barr: MC4R agonists recruiting beta-arrestin, primary screen, cell-based, luminescence, agonist arm of biased-ligand search; U2OS MC4R beta-arrestin complementation; percent of melanotan II response, DMSO zero; activation, % at 8.9 µM; hit rate 0.98% among 360,000;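 active = activation above a per-plate cutoff, the mean activation of sample wells on that plate plus 3 SD, cut at about 8% in these data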
MIN6 prolif: inducers of MIN6 beta-cell proliferation, primary screen, ATP luminescence, uHTS; hit rate 0.29% among 330,000; MIN6 cells proliferation, ATPlite luminescence, 48 h; cells starved in 0.2% serum; 100% = growth in 10% serum; proliferation, % at 10 µM;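 active = compounds whose signal lies at least 3.5 SD above the mean of all wells on their plate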;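 note: 0% = DMSO-treated cells in low-serum medium and 100% = 10% serum control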
TLR9-MyD88 cf: TLR9-MyD88 association inhibitors, retest, confirmation, cell-based, CHO, BLA complementation, fluorescence, triplicate. shares compounds with TLR9-MyD88 block. CCF4 FRET ratio. inhibition, % at 4.98 µM. hit rate 51% among 680. AID 540250, 2011;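 active = mean inhibition across three repeats above about 21% taken from the earlier screen, limit read from the data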;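 note: blue over green emission ratio reports constitutive TLR9 MyD88 association via BLA complementation; 0% = DMSO vehicle wells and 100% = clavulanate BLA inhibitor wells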
Target sequence (Q9NR96 whole entry, looked up): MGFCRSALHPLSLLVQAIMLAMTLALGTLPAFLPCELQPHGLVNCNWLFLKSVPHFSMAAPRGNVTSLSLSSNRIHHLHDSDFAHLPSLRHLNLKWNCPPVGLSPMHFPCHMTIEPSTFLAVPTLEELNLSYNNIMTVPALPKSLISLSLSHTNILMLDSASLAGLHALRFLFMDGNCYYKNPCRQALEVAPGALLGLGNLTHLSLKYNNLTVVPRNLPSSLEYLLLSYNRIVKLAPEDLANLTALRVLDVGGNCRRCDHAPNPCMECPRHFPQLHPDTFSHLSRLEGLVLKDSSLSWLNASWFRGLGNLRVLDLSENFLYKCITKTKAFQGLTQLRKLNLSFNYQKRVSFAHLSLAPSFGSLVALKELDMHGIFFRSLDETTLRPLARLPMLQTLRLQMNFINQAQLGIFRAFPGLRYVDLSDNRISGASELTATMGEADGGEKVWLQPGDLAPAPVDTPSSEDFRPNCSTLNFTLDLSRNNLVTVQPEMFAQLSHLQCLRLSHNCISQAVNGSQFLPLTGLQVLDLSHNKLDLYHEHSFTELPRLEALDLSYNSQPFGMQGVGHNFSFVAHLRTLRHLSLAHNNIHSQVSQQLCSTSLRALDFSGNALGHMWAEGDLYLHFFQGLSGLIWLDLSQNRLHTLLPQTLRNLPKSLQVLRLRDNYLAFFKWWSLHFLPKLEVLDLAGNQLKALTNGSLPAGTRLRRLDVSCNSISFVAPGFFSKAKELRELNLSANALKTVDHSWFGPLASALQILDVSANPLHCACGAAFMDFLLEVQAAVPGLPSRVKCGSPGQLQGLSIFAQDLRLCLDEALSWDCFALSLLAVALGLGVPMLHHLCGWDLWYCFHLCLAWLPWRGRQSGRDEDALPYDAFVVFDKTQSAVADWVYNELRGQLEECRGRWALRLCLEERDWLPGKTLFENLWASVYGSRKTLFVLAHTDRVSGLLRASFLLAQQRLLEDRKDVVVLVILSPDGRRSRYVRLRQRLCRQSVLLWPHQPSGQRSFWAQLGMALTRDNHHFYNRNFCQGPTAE
BLA counter: beta-lactamase reporter inhibitors in CHO cells, artefact control for TLR9-MyD88 binding inhibitor project, cell-based, fluorescence. shares compounds with TLR9-MyD88 block. CHO-BLA cells, CCF4 FRET ratio, BLA reporter. inhibition, % at 4.98 µM. hit rate 7% among 680;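 active = mean inhibition above a 50% cutoff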;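 note: counterscreen of TLR9-MyD88 hits on CMV-driven BLA in CHO-K1 cells; 0% = DMSO alone and 100% = clavulanate blocking BLA; higher means less blue over green ratio so more BLA blockade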
TLR9 CHO tox: CHO cell viability loss – luminescence, single concentration, cytotoxicity control for TLR9-MyD88 binding inhibitor project; shares compounds with TLR9-MyD88 block; TLR9-MyD88 CHO cells cytotoxicity; inhibition, % at 4.98 µM; hit rate 39% among 680; in the data active = inhibition above about 11%
An asterisk follows results filed as active; / = not tested or not shown.

SMILES | MC4R antagonist | TLR9-MyD88 block | NOD2 RIPK2 PPI | TLR4 MyD88 comp | MC4R ag barr | MIN6 prolif | TLR9-MyD88 cf | BLA counter | TLR9 CHO tox
O=C(CCNS(=O)(=O)c1ccc(OC(F)(F)F)cc1)NC1CC1 | 1 | -10 | -2 | / | -2 | -5 | / | / | /
COc1cc(C(=O)Nc2nnc(Cc3ccccc3)s2)cc(OC)c1OC | -2 | 1 | 2 | / | -2 | / | / | / | /
COC(=O)CSc1nc(N)c2c3c(sc2n1)C(c1ccccc1)SC(c1ccccc1)C3 (centres undefined) | 27 | 26* | 15 | -1 | -2 | -5 | -4 | -1 | 1
Cc1cccc2cc3c(N)c(C(=O)N4CCc5ccccc54)sc3nc12 | -23 | 22* | 2 | 3 | -3 | -5 | 18 | 19 | 18*
CC(NC(=O)CNC(=O)c1ccc2c(c1)OCO2)c1ccc(S(N)(=O)=O)cc1 (centres undefined) | 5 | 0 | -7 | / | -1 | 0 | / | / | /
Cc1ccc(S(=O)(=O)N(C)c2cc(S(=O)(=O)Nc3ccncc3)c(C)cc2C)cc1 | 6 | 29* | 13 | 0 | -1 | 0 | 3 | 9 | 0
O=C(CSc1nc(O)cc(=O)n1-c1ccccc1)NCc1ccccc1 | 6 | 21* | 11 | -10 | 0 | 0 | 2 | 3 | -1
CCc1nnc(SCC(=O)Nc2ccc3ccccc3c2)n1N | -2 | -3 | 3 | / | 0 | -2 | / | / | /
Cc1c(O)ccc2c(CN3CCN(CCO)CC3)cc(=O)oc12 | 15 | 27* | 12 | -3 | 2 | -2 | 10 | 8 | 2
CCN(CC)c1ccc(/C=N/NC(=O)c2cccc(S(=O)(=O)Nc3ccccc3OC)c2)cc1 | 6 | 10 | 5 | 11 | -4 | -3 | / | / | /
CCOc1cc(C2NN=C(c3ccc(C)cc3)S2)ccc1O (centres undefined) | 20 | 21* | 15 | 6 | -1 | / | 11 | 10 | 10
Cc1cccc(OCC(=O)O/N=C(\N)c2ccc(Br)cc2)c1 | -6 | 1 | -13 | / | 1 | -2 | / | / | /
NNC(=O)c1oc2nc(-c3cccs3)cc(-c3ccco3)c2c1N | 13 | 22* | 4 | / | -2 | -3 | 12 | 14 | -2
COc1cccc(Cn2c(-c3nonc3N)nc3ccccc32)c1 | -22 | -2 | 7 | 14 | 1 | -1 | / | / | /
O=C(Nc1ccccn1)C1CCN(C(=O)c2ccc(Cl)cc2)CC1 | 3 | -15 | -13 | / | 3 | / | / | / | /
CCOc1ccc(NC(=O)COC(=O)CN2CCCCCC2=O)cc1 | 2 | -6 | -6 | / | -2 | -4 | / | / | /
CCOC(=O)Cc1csc(NC(=O)CSc2nc(-c3ccccc3)c(C#N)c(=O)[nH]2)n1 | 12 | -6 | -2 | -13 | 1 | -1 | / | / | /
Cc1c(CN2CCC(CO)(CCOc3ccccc3)CC2)c(=O)n(-c2ccccc2)n1C | -5 | 34* | -10 | 1 | -1 | -2 | 1 | 5 | -2
COc1ccc(N=Cc2sc(O)c3ccccc23)cc1 | -4 | 22* | 2 | 21 | -1 | -2 | 21* | 18 | -1
Cc1ccc(C)c2nc3sc(C(=O)N4CCOCC4)c(N)c3cc12 | -1 | 22* | -1 | -1 | 0 | 4 | 5 | 0 | 26*
CCOC(=O)[C@H]1[C@H]2COc3ccc(C)cc3[C@@H]2N2C(=O)CN(Cc3ccco3)C(=O)[C@@]12C | 3 | 22* | 3 | / | -2 | -2 | 4 | 1 | 0
CC(=O)Nc1cccc(NC(=O)COC(=O)CO/N=C(\C)c2ccc3c(c2)OCO3)c1 | -1 | 9 | -2 | / | -4 | -1 | / | / | /
COc1cc(/C=N/NC(=O)c2ccc([N+](=O)[O-])cc2Cl)cc(Br)c1O | -4 | 34* | 3 | -4 | -4 | -2 | -2 | -1 | -4
CN(C)c1ccc(NC2=C(Cl)C(=O)c3ccccc3C2=O)cc1 | -32 | 25* | 8 | -33 | -5 | -6 | 23* | 4 | 19*
CCC1=Nc2cc(C(=O)NCCN3CCOCC3)ccc2Sc2ccccc21 | -1 | 7 | 1 | / | 0 | 1 | / | / | /
SMILES | MC4R antagonist | TLR9-MyD88 block | NOD2 RIPK2 PPI | TLR4 MyD88 comp | MC4R ag barr | MIN6 prolif | TLR9-MyD88 cf | BLA counter | TLR9 CHO tox
CCCCNC(=O)Cn1c(=O)c2c(ncn2CC)n(Cc2ccccc2)c1=O | 0 | -7 | -6 | / | 0 | 5 | / | / | /
CCOC(=O)N1CCN(C(=O)c2ccccc2NC(=O)c2ccc(Br)cc2)CC1 | -9 | 12 | -2 | 0 | -1 | -1 | / | / | /
COc1cc(C(=O)NC2CCN(Cc3ccccc3)CC2)cc(Cl)c1OC | -1 | 26* | 6 | / | -1 | -4 | 5 | 4 | 5
COc1cccc(C(C)(O)c2nc(-c3ccc(C)c(C)c3)cs2)c1 (centres undefined) | 4 | / | 1 | / | 2 | / | / | / | /
Cc1c(Cl)c([N+](=O)[O-])nn1CCCC(=O)Nc1sc2c(c1C#N)CCC2 | 14 | 23* | -10 | 2 | 6 | -2 | -5 | -1 | -3
Cc1ccsc1C(=O)OCC(=O)NC1CCCCC1 | 5 | 21* | -9 | / | 1 | / | -5 | -5 | 0
CC(C)Oc1cccc(NC(=O)C2(C)CCN2C(=O)C(C)C)c1 (centres undefined) | 10 | / | -1 | / | -1 | / | / | / | /
O=C1c2ccccc2NC(c2ccc(-c3ccc(C(F)(F)F)cc3)o2)N1O (centres undefined) | 13 | 24* | 4 | / | 4 | -6 | 4 | 5 | 41*
CCCCCCCCCc1conc1C(=O)/C=C/c1ccco1 | / | / | -4 | / | / | / | / | / | /
S=c1[nH]ncc2ccccc12 | -9 | -21 | 4 | 2 | -1 | 1 | / | / | /
COc1ccc(O)c(/C=N/NC(=S)Nc2cccnc2)c1 | -7 | 29* | 5 | -3 | -2 | -6 | 15 | 8 | 17*

Screening results: PubChem, several laboratories
